Each block holds one molecule with its values, some of them ahead of it. Active and inactive are the calls of the source.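 How the source made its calls: active means inhibition of 50% or more against any one of four protein arginine deiminase enzymes; inactive means the rest.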
Columns and labels:
Assay in all cases: inhibitors of PAD1, PAD2, PAD3 and PAD4, late-stage follow-up, selectivity assay for PAD4 inhibitor project, biochemical, colorimetric, BAEE substrate, recombinant enzymes (AID 588560)
[1] = biological target: Protein-arginine deiminase type-3 (Homo sapiens) (UniProt Q9ULW8); settings: recombinant PAD1-4, BAEE citrulline colorimetric, 15 min; PAD3; at 10 µM; hits give high values
Sequence of Protein-arginine deiminase type-3 (Homo sapiens) (Q9ULW8 whole entry, looked up): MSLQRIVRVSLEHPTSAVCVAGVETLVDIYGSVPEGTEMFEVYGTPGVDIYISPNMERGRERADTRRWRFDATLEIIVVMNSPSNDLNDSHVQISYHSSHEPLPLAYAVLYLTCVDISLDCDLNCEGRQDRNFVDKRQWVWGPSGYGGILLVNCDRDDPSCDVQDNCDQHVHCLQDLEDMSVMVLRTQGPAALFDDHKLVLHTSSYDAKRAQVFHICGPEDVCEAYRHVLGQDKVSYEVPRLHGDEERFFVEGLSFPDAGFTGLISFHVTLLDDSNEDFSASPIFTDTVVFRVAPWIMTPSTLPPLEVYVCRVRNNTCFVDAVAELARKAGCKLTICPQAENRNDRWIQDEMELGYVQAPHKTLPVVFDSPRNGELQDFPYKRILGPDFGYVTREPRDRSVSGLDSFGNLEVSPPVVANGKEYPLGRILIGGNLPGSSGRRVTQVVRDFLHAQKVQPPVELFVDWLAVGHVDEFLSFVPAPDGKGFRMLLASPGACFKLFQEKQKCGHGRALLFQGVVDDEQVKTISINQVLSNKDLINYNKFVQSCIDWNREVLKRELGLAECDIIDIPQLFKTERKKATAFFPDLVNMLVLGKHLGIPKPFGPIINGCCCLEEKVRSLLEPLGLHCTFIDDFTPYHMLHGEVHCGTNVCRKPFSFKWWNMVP
Procedure, shortened: (§1)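 System: recombinant PAD1, PAD2, PAD3 or PAD4 enzyme, one isozyme per assay; times: 15 min preincubation and 15 min reaction at 37 °C; also added: 10 mM BAEE; signal: citrulline color absorbance at 540 nm; control set: DMSO-treated enzyme as uninhibited reference; measure: % inhibition versus DMSO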

[2] = biological target: Protein-arginine deiminase type-2 (Homo sapiens) (UniProt Q9Y2J8); settings: recombinant PAD1-4, BAEE citrulline colorimetric, 15 min; PAD2; at 10 µM; hits give high values
Sequence of Protein-arginine deiminase type-2 (Homo sapiens) (Q9Y2J8 whole entry, looked up): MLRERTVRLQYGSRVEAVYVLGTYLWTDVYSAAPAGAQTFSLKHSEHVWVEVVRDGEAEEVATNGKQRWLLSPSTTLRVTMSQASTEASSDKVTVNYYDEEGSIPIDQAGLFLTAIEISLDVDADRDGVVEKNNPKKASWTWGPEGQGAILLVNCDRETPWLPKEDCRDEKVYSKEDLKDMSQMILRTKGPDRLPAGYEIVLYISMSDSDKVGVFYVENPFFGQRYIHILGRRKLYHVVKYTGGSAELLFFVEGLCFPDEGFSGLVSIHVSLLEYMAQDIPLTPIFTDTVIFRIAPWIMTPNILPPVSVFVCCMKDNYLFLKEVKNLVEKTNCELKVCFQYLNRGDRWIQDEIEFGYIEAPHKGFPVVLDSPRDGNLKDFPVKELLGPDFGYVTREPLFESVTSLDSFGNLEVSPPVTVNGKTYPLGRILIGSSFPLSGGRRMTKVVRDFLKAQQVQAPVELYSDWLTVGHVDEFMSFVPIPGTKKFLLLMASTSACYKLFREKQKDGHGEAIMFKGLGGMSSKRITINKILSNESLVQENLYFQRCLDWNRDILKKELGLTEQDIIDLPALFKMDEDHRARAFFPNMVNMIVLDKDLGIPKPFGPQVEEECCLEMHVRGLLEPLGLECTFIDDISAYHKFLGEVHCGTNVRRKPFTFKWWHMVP
Procedure, shortened: as §1

[3] = biological target: Protein-arginine deiminase type-1 (Homo sapiens) (UniProt Q9ULC6); settings: recombinant PAD1-4, BAEE citrulline colorimetric, 15 min; PAD1; at 10 µM; hits give high values
Sequence of Protein-arginine deiminase type-1 (Homo sapiens) (Q9ULC6 whole entry, looked up): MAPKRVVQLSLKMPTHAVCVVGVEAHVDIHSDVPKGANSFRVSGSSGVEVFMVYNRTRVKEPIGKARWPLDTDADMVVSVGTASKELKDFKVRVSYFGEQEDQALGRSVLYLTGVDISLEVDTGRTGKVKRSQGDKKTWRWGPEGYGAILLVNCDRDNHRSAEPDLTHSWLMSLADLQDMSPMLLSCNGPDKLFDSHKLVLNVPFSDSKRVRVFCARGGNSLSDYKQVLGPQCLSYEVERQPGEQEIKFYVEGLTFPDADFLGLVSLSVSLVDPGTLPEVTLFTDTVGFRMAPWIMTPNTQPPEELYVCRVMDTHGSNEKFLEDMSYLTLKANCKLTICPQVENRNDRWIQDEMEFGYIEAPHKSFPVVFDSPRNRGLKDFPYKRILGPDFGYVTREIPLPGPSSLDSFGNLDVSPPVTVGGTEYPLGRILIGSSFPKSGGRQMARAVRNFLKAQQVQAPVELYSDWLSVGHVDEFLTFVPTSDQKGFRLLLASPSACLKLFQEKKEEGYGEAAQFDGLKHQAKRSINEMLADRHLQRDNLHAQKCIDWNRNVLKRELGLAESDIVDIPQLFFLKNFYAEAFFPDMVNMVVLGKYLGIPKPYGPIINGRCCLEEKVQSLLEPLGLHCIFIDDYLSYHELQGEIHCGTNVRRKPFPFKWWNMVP
Procedure, shortened: as §1

[4] = biological target: Protein-arginine deiminase type-4 (Homo sapiens) (UniProt Q9UM07); settings: recombinant PAD1-4, BAEE citrulline colorimetric, 15 min; PAD4; at 10 µM; hits give high values
Sequence of Protein-arginine deiminase type-4 (Homo sapiens) (Q9UM07 whole entry, looked up): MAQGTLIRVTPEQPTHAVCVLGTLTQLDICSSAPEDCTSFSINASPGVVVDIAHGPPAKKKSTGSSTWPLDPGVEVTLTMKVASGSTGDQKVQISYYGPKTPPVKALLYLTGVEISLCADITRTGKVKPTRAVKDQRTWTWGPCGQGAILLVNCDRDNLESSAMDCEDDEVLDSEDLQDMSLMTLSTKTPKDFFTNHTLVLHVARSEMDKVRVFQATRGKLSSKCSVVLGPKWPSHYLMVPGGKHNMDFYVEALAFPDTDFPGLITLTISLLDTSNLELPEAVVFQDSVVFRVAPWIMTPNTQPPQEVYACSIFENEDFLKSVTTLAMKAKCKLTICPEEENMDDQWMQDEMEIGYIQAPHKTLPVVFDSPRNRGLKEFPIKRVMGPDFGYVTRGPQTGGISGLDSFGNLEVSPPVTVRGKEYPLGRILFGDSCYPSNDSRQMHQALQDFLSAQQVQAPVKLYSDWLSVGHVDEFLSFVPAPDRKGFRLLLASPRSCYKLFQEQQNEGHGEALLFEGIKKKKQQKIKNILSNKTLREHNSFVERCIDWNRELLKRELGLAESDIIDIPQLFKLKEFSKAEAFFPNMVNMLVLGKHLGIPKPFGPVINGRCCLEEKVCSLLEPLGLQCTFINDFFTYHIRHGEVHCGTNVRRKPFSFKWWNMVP
Procedure, shortened: as §1

- inhibition [1]: -7% (inactive)
- inhibition [2]: -31% (inactive)
- inhibition [3]: -15% (inactive)
SMILES: CCOC(=O)c1nc(C(=O)OCC)c(C(=O)OCC)c(-c2ccc(OC)c(OC)c2OCc2ccccc2)c1C

- inhibition [1]: 100%
- inhibition [4]: 99%
- inhibition [2]: 89%
- inhibition [3]: 70%
SMILES: NC1=CC(=O)c2cccnc2C1=O

- inhibition [1]: 98%
- inhibition [4]: 97%
- inhibition [2]: 63%
- inhibition [3]: 60%
SMILES: COC1=C(I)C(=O)c2nc(C#N)ccc2C1=O

- inhibition [1]: 18% (inactive)
- inhibition [2]: 7% (inactive)
- inhibition [3]: -38% (inactive)
SMILES: COC(=O)c1nnc(C(=O)OC)c(-c2ccc3c([N+](=O)[O-])c(OC)ccc3n2)n1

- inhibition [1]: 10% (inactive)
- inhibition [4]: 10% (inactive)
- inhibition [2]: 12% (inactive)
- inhibition [3]: -57% (inactive)
SMILES: O=C1C(Br)=CC(=O)c2ncccc21

- inhibition [1]: 15% (inactive)
- inhibition [2]: -14% (inactive)
- inhibition [3]: -21% (inactive)
SMILES: COC(=O)c1nnc(C(=O)OC)c(-c2ccc3cc(OC)ccc3n2)n1

- inhibition [1]: 16% (inactive)
- inhibition [2]: -18% (inactive)
- inhibition [3]: -20% (inactive)
SMILES: COC(=O)c1cc(-c2ccccc2)c(C(=O)OC)c(-c2ccc3ccccc3n2)n1

- inhibition [1]: 97%
- inhibition [4]: 98%
- inhibition [2]: 85%
- inhibition [3]: 71%
SMILES: NC1=CC(=O)c2ccc(-c3cccc(C(=O)O)n3)nc2C1=O

- inhibition [1]: 19% (inactive)
- inhibition [2]: 17% (inactive)
- inhibition [3]: -12% (inactive)
SMILES: COc1ccc2ncccc2c1[N+](=O)[O-]

- inhibition [1]: -20% (inactive)
- inhibition [2]: -29% (inactive)
- inhibition [3]: 5% (inactive)
SMILES: COC(=O)c1nc(C(C)=O)c2[nH]c3ccccc3c2c1C

- inhibition [1]: 44% (inactive)
- inhibition [4]: 43% (inactive)
- inhibition [2]: 28% (inactive)
- inhibition [3]: 22% (inactive)
SMILES: NC1=C(N)C(=O)c2ccccc2C1=O

- inhibition [1]: -43% (inactive)
- inhibition [2]: -26% (inactive)
- inhibition [3]: 0% (inactive)
SMILES: COC(=O)c1cccc(-c2ccc3c(n2)C(=O)C(Br)=CC3=O)n1

- inhibition [1]: 100%
- inhibition [4]: 91%
- inhibition [2]: 62%
- inhibition [3]: 50%
SMILES: COC1=C(Br)C(=O)c2nc(-c3ccccn3)ccc2C1=O

- inhibition [1]: -28% (inactive)
- inhibition [2]: -22% (inactive)
- inhibition [3]: -5% (inactive)
SMILES: COC(=O)c1cccc(-c2ccc3ccc(Br)c(O)c3n2)n1

- inhibition [1]: 96%
- inhibition [4]: 83%
- inhibition [2]: 41% (inactive)
- inhibition [3]: 39% (inactive)
SMILES: O=C1C(O)=C(O)C(=O)c2ncccc21

- inhibition [1]: -7% (inactive)
- inhibition [2]: -18% (inactive)
- inhibition [3]: -23% (inactive)
SMILES: O=C(O)c1cccc(-c2ccc3ccc(Br)c(OCc4ccccc4)c3n2)n1

- inhibition [1]: 24% (inactive)
- inhibition [2]: -13% (inactive)
- inhibition [3]: -41% (inactive)
SMILES: COC(=O)c1nnc(C(=O)OC)c(-c2ccc3ccccc3n2)n1

Continued, molecule first:

SMILES: NC1=CC(=O)c2ccc(-c3ccccn3)nc2C1=O
- inhibition [1]: 90%
- inhibition [2]: 101%
- inhibition [3]: 73%

SMILES: COC1=CC(=O)c2nc(C#N)ccc2C1=O
- inhibition [1]: 99%
- inhibition [4]: 97%
- inhibition [2]: 88%
- inhibition [3]: 68%

SMILES: COc1ccc2nc(C#N)ccc2c1
- inhibition [1]: 8% (inactive)
- inhibition [2]: 35% (inactive)
- inhibition [3]: -37% (inactive)

SMILES: COc1ccc2nc(C#N)ccc2c1[N+](=O)[O-]
- inhibition [1]: 16% (inactive)
- inhibition [2]: 2% (inactive)
- inhibition [3]: -24% (inactive)

SMILES: COC1=C(Br)C(=O)c2ncccc2C1=O
- inhibition [1]: 7% (inactive)
- inhibition [2]: 88%
- inhibition [3]: 75%

SMILES: COC(=O)c1nc(C(=O)OC)c(NC(C)=O)c(-c2ccccc2Br)c1C
- inhibition [1]: -30% (inactive)
- inhibition [2]: -19% (inactive)
- inhibition [3]: -20% (inactive)

SMILES: COC(=O)c1cccc(-c2ccc3c(n2)C(=O)C(N)=CC3=O)n1
- inhibition [1]: 84%
- inhibition [2]: 92%
- inhibition [3]: 75%

SMILES: COC(=O)c1nc(C(=O)OC)c(N)c(-c2ccccc2Br)c1C
- inhibition [1]: -30% (inactive)
- inhibition [2]: -22% (inactive)
- inhibition [3]: -6% (inactive)

SMILES: O=C1C=C(Br)C(=O)c2ncccc21
- inhibition [1]: 76%
- inhibition [4]: 56%
- inhibition [2]: 14% (inactive)
- inhibition [3]: -17% (inactive)

SMILES: COC(=O)c1nc(-c2ccc3c(n2)C(=O)C(Br)=CC3=O)c2[nH]c3ccccc3c2c1C
- inhibition [1]: -16% (inactive)
- inhibition [2]: -15% (inactive)
- inhibition [3]: -24% (inactive)

SMILES: COC1=C(N)C(=O)c2ncccc2C1=O
- inhibition [1]: 100%
- inhibition [4]: 87%
- inhibition [2]: 78%
- inhibition [3]: 57%

SMILES: NC1=CC(=O)c2ccc(-c3cc(C(=O)O)ccc3N)nc2C1=O
- inhibition [1]: 8% (inactive)
- inhibition [4]: 13% (inactive)
- inhibition [2]: -19% (inactive)
- inhibition [3]: -13% (inactive)

— PubChem BioAssay AID588560 (The Scripps Research Institute Molecular Screening Center, 2011)
